# Results: ChEMBL document CHEMBL1149165, “Significant differences in biological parameters between prodrugs cleavable by carboxypeptidase G2 that generate 3,5-difluoro-phenol and -aniline nitrogen mustards in gene-directed enzyme prodrug therapy systems” (J Med Chem, 2004)
# B1: Carboxypeptidase G2 (Pseudomonas aeruginosa (strain ATCC 15692 / PAO1 / 1C / PRS 101 / LMG12228)), Q9I056 (protein)
# chain: MHARRLPRLLPLALAFLLSPAAFAADTPAAELLRQAEAERPAYLDTLRQLVAVDSGTGQAEGLGQLSALLAERLQALGAQVRSAPATPSAGDNLVATLDGTGSKRFLLMIHYDTVFAAGSAAKRPFREDAERAYGPGVADAKGGVAMVLHALALLRQQGFRDYGRITVLFNPDEETGSAGSKQLIAELARQQDYVFSYEPPDRDAVTVATNGIDGLLLEVKGRSSHAGSAPEQGRNAILELSHQLLRLKDLGDPAKGTTLNWTLARGGEKRNIIPAEASAEADMRYSDPAESERVLADARKLTGERLVADTEVSLRLDKGRPPLVKNPASQRLAETAQTLYGRIGKRIEPIAMRFGTDAGYAYVPGSDKPAVLETLGVVGAGLHSEAEYLELSSIAPRLYLTVALIRELSAD
# How the values were obtained:
# [1] = The chemical half-life by HPLC; type: ADME
# How it was run: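 10 mM DMSO stocks diluted 100-fold to 100 µM in 100 mM Tris-HCl pH 7.3 with 260 µM ZnCl₂. Remaining parent measured over time by isocratic reverse-phase HPLC (phenyl column, 0.1% TFA with 65-85% methanol, 250-275 nm), using repeat or delayed injections. Half-life from one-phase exponential decay fit, maximum 1 and minimum 0.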
# [2] = system: MDA-MB-361; experiment: Ratio of the IC50 in thebeta-Gal- and CPG2-expressing cell line; type: functional, Homo sapiens
# How it was run: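 Degree of activation: IC50 in β-Gal-expressing MDA MB 361 cells divided by IC50 in stCPG2(Q)3-expressing cells. Both IC50s are from sulforhodamine-B regrowth assays after two-stage prodrug exposure, fitted to a log dose-effect sigmoid.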
# [3] = substrate: O=C(O)CCC[C@H](NC(=O)Nc1cc(F)c(N(CCCl)CCCl)c(F)c1)C(=O)O; experiment: Michaelis-Menten constant towards carboxypeptidase G2 enzyme; conditions: Pseudomonas aeruginosa
# How it was run: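 CPG2 (50 mU) with prodrug at 5-50 µM in 5 µM steps, diluted from DMSO concentrates into 100 mM Tris-HCl pH 7.3 with 260 µM ZnCl₂, 37 °C. Remaining prodrug measured by isocratic reverse-phase HPLC (phenyl column, 0.1% TFA/methanol, 250-275 nm) at 0, 5, 10, 15 and 20 min.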
molecule,measurement,setting,value
O=C(O)CCC[C@H](NC(=O)Oc1cc(F)c(N(CCCl)CCCl)c(F)c1)C(=O)O,half-life,[1],45 min
CS(=O)(=O)OCCN(CCCl)c1c(F)cc(OC(=O)N[C@@H](CCCC(=O)O)C(=O)O)cc1F,Degree of activation,[2],0.9 fold
B1,Km,[3],7.7 µM
